Source: ChEMBL document CHEMBL1148950, “Indole glucoalkaloids from Chimarrhis turbinata and their evaluation as antioxidant agents and acetylcholinesterase inhibitors” (J Nat Prod, 2004)
The source made the active and inactive calls. No cut-off for these calls is given here.

Biological target: T1, Acetylcholinesterase (Rattus norvegicus, UniProt P37136)
T1 sequence (P37136 whole entry): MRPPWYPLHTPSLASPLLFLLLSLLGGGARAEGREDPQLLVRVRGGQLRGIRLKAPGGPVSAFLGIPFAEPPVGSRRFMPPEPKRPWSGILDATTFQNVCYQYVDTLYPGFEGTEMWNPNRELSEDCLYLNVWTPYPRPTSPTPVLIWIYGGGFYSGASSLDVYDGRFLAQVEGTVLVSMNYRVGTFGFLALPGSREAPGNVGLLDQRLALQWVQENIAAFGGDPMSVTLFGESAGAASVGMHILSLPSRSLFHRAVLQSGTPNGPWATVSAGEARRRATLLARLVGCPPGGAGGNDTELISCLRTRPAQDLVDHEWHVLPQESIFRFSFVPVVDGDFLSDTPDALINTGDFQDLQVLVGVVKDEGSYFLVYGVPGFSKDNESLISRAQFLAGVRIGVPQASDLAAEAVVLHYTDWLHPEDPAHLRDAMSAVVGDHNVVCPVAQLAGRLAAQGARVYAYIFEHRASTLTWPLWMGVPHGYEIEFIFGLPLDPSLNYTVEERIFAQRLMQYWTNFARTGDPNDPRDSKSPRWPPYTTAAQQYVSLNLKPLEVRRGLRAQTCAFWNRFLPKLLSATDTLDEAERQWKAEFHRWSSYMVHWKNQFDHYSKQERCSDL
Test: Inhibition of rat brain acetylcholinesterase by colorimetric method

For `C=C[C@H]1[C@@H](/C(=C/O)C(=O)OC)C[C@H]2c3[nH]c4ccccc4c3CCN2[C@H]1O[C@H]1O[C@@H](CO)[C@H](O)[C@@H](O)[C@@H]1O` [TURBINATINE], the IC50 was 1.86 µM.

System: Radical scavenging activity
Test: Antioxidant activity assessed as DPPH radical scavenging activity
Assay type: functional
How it was run: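 Radical scavenging against DPPH with rutin as the reference standard. The value is the concentration in µM needed to scavenge 50% of DPPH free radicals.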

Point of comparison: `C=CC1C(C[C@@H]2NCCc3c2[nH]c2ccccc32)C(C(=O)O)=CO[C@H]1O[C@@H]1O[C@H](CO)[C@@H](O)[C@H](O)[C@H]1O` (stereo partly drawn) [STRICTOSIDINIC ACID], IC50 49.7 µM. Against it:
- C=CC1C(CC2=NCCc3c2[nH]c2ccccc32)C(C(=O)OC)=CO[C@H]1O[C@@H]1O[C@H](CO)[C@@H](O)[C@H](O)[C@H]1O (stereo partly drawn) — within 1.5-fold, 55.1 µM
- C=CC1C(C[C@@H]2NC(C(=O)O)Cc3c2[nH]c2ccccc32)C(C(=O)OC)=CO[C@H]1O[C@@H]1O[C@H](CO)[C@@H](O)[C@H](O)[C@H]1O (stereo partly drawn) — within 1.5-fold, 47.1 µM
- C=CC1C(CC2=NCCc3c2[nH]c2ccccc32)C(C(=O)O)=CO[C@H]1O[C@@H]1O[C@H](CO)[C@@H](O)[C@H](O)[C@H]1O (stereo partly drawn) — within 1.5-fold, 52.3 µM
- C=CC1C(Cc2nc(C(=O)O)cc3c2[nH]c2ccc(O)cc23)C(C(=O)OC)=CO[C@H]1O[C@@H]1O[C@H](CO)[C@@H](O)[C@H](O)[C@H]1O (stereo partly drawn) [CORDIFOLINE] — 2.7-fold lower, 18.3 µM
- C=C[C@H]1[C@H](O[C@H]2O[C@H](CO)[C@@H](O)[C@H](O)[C@H]2O)OC=C(C(=O)OC)[C@H]1Cc1nc(C(=O)O)cc2c1[nH]c1ccccc12 [DESOXYCORDIFOLINE] — within 1.5-fold, 49.9 µM
- Cc1nc(C(=O)O)cc2c1[nH]c1ccccc12 [HARMAN-3-CARBOXYLIC ACID] — within 1.5-fold, 45.5 µM
- C[C@@H]1O[C@@H](OC[C@H]2O[C@@H](Oc3c(-c4ccc(O)c(O)c4)oc4cc(O)cc(O)c4c3=O)[C@H](O)[C@@H](O)[C@@H]2O)[C@H](O)[C@H](O)[C@H]1O [RUTIN] — 4-fold lower, 12.3 µM
- C=C[C@H]1[C@H](O[C@@H]2O[C@H](CO)[C@@H](O)[C@H](O)[C@H]2O)OC=C(C(=O)OC)[C@H]1C[C@@H]1NCCc2c1[nH]c1ccccc21 [STRICTOSIDINE] — within 1.5-fold, 56 µM
- C=C[C@H]1[C@@H](/C(=C/O)C(=O)OC)C[C@H]2c3[nH]c4ccccc4c3CCN2[C@H]1O[C@H]1O[C@@H](CO)[C@H](O)[C@@H](O)[C@@H]1O [TURBINATINE] — within 1.5-fold, 50.9 µM

Biological target: Acetylcholinesterase (Homo sapiens) (UniProt P22303)
Sequence (P22303 whole entry): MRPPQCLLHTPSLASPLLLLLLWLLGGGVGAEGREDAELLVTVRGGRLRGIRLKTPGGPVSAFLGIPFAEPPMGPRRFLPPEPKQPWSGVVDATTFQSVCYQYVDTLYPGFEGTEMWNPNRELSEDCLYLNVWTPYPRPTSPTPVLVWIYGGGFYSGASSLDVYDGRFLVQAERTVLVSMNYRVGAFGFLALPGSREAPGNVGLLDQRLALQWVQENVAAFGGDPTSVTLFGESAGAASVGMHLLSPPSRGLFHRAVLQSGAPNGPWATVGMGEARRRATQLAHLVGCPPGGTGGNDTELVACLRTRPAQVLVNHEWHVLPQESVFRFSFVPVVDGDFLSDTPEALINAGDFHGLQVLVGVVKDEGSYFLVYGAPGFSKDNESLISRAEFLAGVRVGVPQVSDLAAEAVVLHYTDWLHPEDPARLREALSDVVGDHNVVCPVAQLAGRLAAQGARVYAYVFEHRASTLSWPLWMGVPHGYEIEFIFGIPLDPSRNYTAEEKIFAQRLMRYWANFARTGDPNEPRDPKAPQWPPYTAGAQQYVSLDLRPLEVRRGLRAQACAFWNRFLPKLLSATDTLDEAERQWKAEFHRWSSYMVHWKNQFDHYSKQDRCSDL
Test: Inhibition of acetylcholinesterase at 0.1 uM by TLC screening assay
How it was run: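 TLC bioautography on silica gel. Samples in MeOH or MeOH-CH2Cl2 at 0.1 and 1.0 mM were spotted (2 µL), with physostigmine and galanthamine references at 0.1 and 0.01 µM. The plate was sprayed to saturation with 1:1 1 mM DTNB/[…] iodide in buffer, dried 5 min, then sprayed with 3 U/mL AChE. White spots on a yellow background were scored as inhibition.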

In the case of `C=C[C@H]1[C@@H](/C(=C/O)C(=O)OC)C[C@H]2c3[nH]c4ccccc4c3CCN2[C@H]1O[C@H]1O[C@@H](CO)[C@H](O)[C@@H](O)[C@@H]1O` [TURBINATINE], the Activity is reported as “Active”.

Biological target: Acetylcholinesterase (Homo sapiens) (UniProt P22303)
Test: Inhibition of acetylcholinesterase at 1.0 uM by TLC screening assay

For `C=C[C@H]1[C@H](O[C@H]2O[C@H](CO)[C@@H](O)[C@H](O)[C@H]2O)OC=C(C(=O)OC)[C@H]1Cc1nc(C(=O)O)cc2c1[nH]c1ccccc12` [DESOXYCORDIFOLINE], the Activity was “Active”.
